Hit rate of the full screen: of about 340,000 compounds, about 1,100 (0.32%) were called active. What follows is part of a selection rich in actives, with near analogues and random picks from the rest. Unmarked numbers belong to inactive results.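 The calls were made as follows: active = inhibition above a set limit, near 3 SD of compounds lacking own fluorescence (cut at about 54% in these data); inactive = the rest.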
test system: beta-arrestin 1 C-terminal peptide binding to AP2 beta2-adaptin appendage (human); experiment: blockers of arrestin peptide association with AP2 adaptin – biochemical, GPCR trafficking, flow cytometry, primary screen (AID 504490); conditions: FITC-arrestin peptide / GST-AP2 beads, at 10 µM, active compounds read high, AP2 beta2 appendage carries R879A mutation;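 also: plate controls were DMSO wells for no effect and 5 µM unlabelled arrestin peptide for full effect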
Method in brief: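 System: GST-AP2 R879A glutathione beads | Also added: FITC-arrestin peptide, 50 nM | Times: 12 min plus 1 h, RT | Signal: Bead flow cytometry, FITC channel | Buffer or medium: PBS with 0.05% Tween 20 and 0.1% BSA | Read-out basis: Percent drop in bead-associated FITC signal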

Structure (SMILES) | inhibition
CCOc1ccc(-n2c(SCC(N)=O)nnc2-c2ccco2)cc1 | -5.91%
CC12COC3(C(=O)Nc4ccc(Cl)cn4)CC1CCC32C (centres undefined) | 1.37%
Cc1ccc(S/C(=N\S(=O)(=O)c2ccc(Cl)cc2)c2ccccc2)cc1 | 2.53%
CCCCNC(=O)C1CCCN(S(=O)(=O)c2ccc(S(=O)(=O)NCC(C)C)cc2)C1 (centres undefined) | 4.41%
Clc1cc(-c2ccc(/C=N/n3cnnc3)o2)ccc1Br | 1.32%
Cc1ccc(NC(=O)CN2CCC3(O)CCCCC3C2c2ccc3c(c2)OCO3)c(C)c1 (centres undefined) | 1.75%
CC1CN(C(=O)c2ccccc2NS(=O)(=O)c2cccc([N+](=O)[O-])c2)CC(C)O1 (centres undefined) | 2.09%
CC(CN1CCCCC1)OC(=O)c1ccccc1Cl (centres undefined) | 84.6% (active)
COc1cc(/C=C/C(=O)OCC(=O)c2ccccc2)cc(OC)c1OC | 10%
CCOC(=O)N1CCN(C(=O)C(C)NC(=O)c2ccco2)CC1 (centres undefined) | 47.5%
COC(=O)CN1C(=O)[C@H]2[C@@H](/C=C/c3ccccc3)N3C(=O)CN(Cc4ccccc4)C(=O)[C@@]3(Cc3ccccc3)[C@H]2C1=O | -5.14%
CCOc1ccccc1Nc1ccc(C(=O)O)cc1[N+](=O)[O-] | 35.8%
COc1cccc(CNC(=O)C2CC(=O)N(C3CCCCCCC3)C2)c1 (centres undefined) | -10.2%
O=C(CCCNS(=O)(=O)c1cccc2nsnc12)NCCN1CCN(c2ccccc2F)CC1 | 5.08%
C/C(Cl)=C\Cn1c(Nc2cccc(C)c2)nc2c1c(=O)n(C)c(=O)n2C | -6.48%
C=CCOc1c(CNn2cn[nH]c2=S)cccc1OC | 0.65%
COc1cccc(/C=C2/SC(=S)N(CC(=O)NC3C=CS(=O)(=O)C3)C2=O)c1 (centres undefined) | -14%
CC(C)c1nnc(NC(=O)CCC(=O)N2CCN(c3cccc(Cl)c3)CC2)s1 | 59.1% (active)
COc1ccccc1CNC(=O)COC(=O)c1cccs1 | -6.34%
Cc1csc(NC(=O)C2=COCCO2)n1 | 17.8%

Structure (SMILES) | inhibition
Cc1ccc(CNC(=O)C2CC(=O)N(C3CCCCCCC3)C2)cc1 (centres undefined) | 93.8% (active)
Cc1cc(C)c(-c2c(O)c3ccccc3n(C)c2=O)c(C)c1 | 3.35%
COc1ccc(OCC(=O)NN2Cc3ccccc3C2=N)cc1 | 10.9%
NS(=O)(=O)c1ccc2nc(NC(=O)C3=COCCO3)sc2c1 | 58.1% (active)
COc1cc2c(cc1NC(=O)CN1CCN(S(=O)(=O)c3ccc(F)cc3)CC1)oc1ccccc12 | 11.4%
CC(NC(=O)C(=O)N/N=C/c1ccc(Cl)cc1)c1ccccc1 (centres undefined) | 6.57%
O=C(C1CCC1)N1CCN(c2ccccc2)CC1 | 4.58%
COc1cccc(-n2c(SCC(=O)c3c[nH]c4ccccc34)nc3ccccc3c2=O)c1 | 105% (active)
CC(=O)c1cccc(NC(=O)[C@@H](NC(N)=O)C(C)C)c1 | 15.6%
CC(=O)c1cccc(OCC(=O)OCC(=O)Nc2cc(S(=O)(=O)N3CCCCC3)ccc2C)c1 | 38.5%
Cc1ccc(S(=O)(=O)N2CCN(C(=O)N3CCOCC3)CC2)c(C)c1 | 17.1%
CCc1cccc(C)c1NC(=S)N(CCCN1CCN(C)CC1)Cc1cccs1 | -5.26%
C=CCn1c(C(C)NC(=O)CC)nc2ccccc21 (centres undefined) | -3.06%
CCOC(=O)C(CO)NC(=O)C1(NC(C)=O)CCCC1 (centres undefined) | 2.61%
Cc1ccc(C2(C)NC(=O)N(CC(=O)N3CC(=O)Nc4ccccc43)C2=O)cc1 (centres undefined) | -7.93%
Cn1c(=O)c2c(nc(N/N=C/c3cccs3)n2Cc2ccc(Br)cc2)n(C)c1=O | 70.5% (active)
CC(=O)NCCNC(=O)c1cc(-c2cccc3ccccc23)nc2ccccc12 | 60.3% (active)
COc1ccc(C2(CNC(=O)C(c3ccccc3)c3ccccc3)CCOCC2)cc1OC | -2.16%
COc1ccc(Br)cc1CN(C)CC(=O)Nc1cc(Cl)cc(Cl)c1 | 4.23%
O=C(CCNC(=O)c1ccccc1Cl)NCc1ccco1 | -2.42%

Structure (SMILES) | inhibition
N#CCSc1nn(-c2ccc(F)cc2)c(=S)s1 | 1.03%
CCCCN(CC)CCNC(=O)CCNC(=O)Cn1ccc2ccccc2c1=O | 1.19%
COc1ccc(Cc2nnc(SCC(=O)c3cccc([N+](=O)[O-])c3)n2C)cc1 | 7.36%
COc1ccccc1CNC(=O)c1cc(=O)c2ccccc2o1 | 2.61%
Cc1cccn2c(=O)c(/C=C(\C#N)S(=O)(=O)c3ccc(Cl)cc3)c(N3CCC(C(N)=O)CC3)nc12 | 3.53%
CCC(C(=O)OC)n1cnc2c(oc3ccccc32)c1=O (centres undefined) | 54.6% (active)
Cc1cc(/C=C2\SC(=O)N(C)C2=O)c(C)n1-c1cccc(C(=O)O)c1 | 54.7% (active)
NS(=O)(=O)c1ccc(CNC(=O)c2cccc(Oc3ccccc3)c2)cc1 | 10.4%
CCc1ccc(NC(=O)Nc2ccncc2)cc1 | 0.23%
COc1cc2c(cc1NC(=O)COC(=O)/C=C/c1ccccc1)oc1ccccc12 | 105% (active)
CC(C)Nc1ncnc2c1nnn2Cc1ccccc1 | -0.65%
COc1cccc(CN2CCNC(=O)C2CC(=O)N(C)CCc2ccccn2)c1 (centres undefined) | -2.95%
S=C(Nc1cccnc1)Nc1ccccn1 | 3.47%
Cc1cc(C)cc(Oc2nc3c(C)cccn3c(=O)c2/C=C(\C#N)C(=O)NC2CCS(=O)(=O)C2)c1 (centres undefined) | 77.2% (active)
O=C(NCCc1ccccn1)c1cc(-c2ccc(Cl)cc2)nc2ccccc12 | 13.5%
NS(=O)(=O)c1ccc(CCNC(=O)CNC(=O)Cc2ccccc2)cc1 | 3.4%
CN1CCN(S(=O)(=O)c2ccc(NC(=O)C3CCCO3)cc2)CC1 (centres undefined) | -5.38%
COc1ccc2c(CC(=O)N3CCc4cc(OC)c(OC)cc4C3)coc2c1 | -6.31%
Cc1cccc(NC(=O)c2ccc([N+](=O)[O-])o2)c1 | 5.65%

— PubChem BioAssay AID504490 (NMMLSC, 2011)
